For 7 compounds, EC50 and inhibition results are on record in ChEMBL document CHEMBL2016531, “Identification of NAE Inhibitors Exhibiting Potent Activity in Leukemia Cells: Exploring the Structural Determinants of NAE Specificity” (ACS Med Chem Lett, 2011).

One assay has as its system K562. The assay is described as follows: Antiproliferative activity against human K562 cells after 72 hrs by CellTiter-Glo assay. The assay is classed as functional, cell-based. Conditions: K562, 72 h. A digest of the protocol: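 K562 leukemia cells exposed to increasing concentrations for 72 h; growth and viability read by CellTiter-Glo luminescence.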
The target of assay [1] is SUMO-activating enzyme (Homo sapiens) (UniProt Q9UBE0+Q9UBT2). The assay is described as follows: Inhibition of human recombinant SAE1/2 assessed as inhibition of SUMO1-UbcH9 complex formation at 0.001 to 10 uM after 1.5 hrs by Western blot analysis. The assay is classed as protein-complex assay. A digest of the protocol: (§1)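 Cell-free gel assay. Purified human recombinant E1 incubated with its matching Ub/Ubl and E2 in 50 mM HEPES pH 7.4, 5 mM MgCl2, 1–20 μM ATP. Inhibitor at 0, 0.001, 0.01, 0.1, 1 or 10 μM, 1.5 h at room temperature. Products resolved by SDS-PAGE, immunoblotted and detected by ECL; densitometry used for semiquantitation.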

The species entered for assay [2] is Homo sapiens. The assay is described as follows: Inhibition of human recombinant NAE assessed as inhibition of NEDD8-UbcH12 complex formation at 0.001 to 10 uM after 1.5 hrs by Western blot analysis. A digest of the protocol: as §1
Assay [3] addresses T1, NEDD8-activating enzyme E1 regulatory subunit (Homo sapiens) (UniProt Q13564).
T1 sequence (whole entry): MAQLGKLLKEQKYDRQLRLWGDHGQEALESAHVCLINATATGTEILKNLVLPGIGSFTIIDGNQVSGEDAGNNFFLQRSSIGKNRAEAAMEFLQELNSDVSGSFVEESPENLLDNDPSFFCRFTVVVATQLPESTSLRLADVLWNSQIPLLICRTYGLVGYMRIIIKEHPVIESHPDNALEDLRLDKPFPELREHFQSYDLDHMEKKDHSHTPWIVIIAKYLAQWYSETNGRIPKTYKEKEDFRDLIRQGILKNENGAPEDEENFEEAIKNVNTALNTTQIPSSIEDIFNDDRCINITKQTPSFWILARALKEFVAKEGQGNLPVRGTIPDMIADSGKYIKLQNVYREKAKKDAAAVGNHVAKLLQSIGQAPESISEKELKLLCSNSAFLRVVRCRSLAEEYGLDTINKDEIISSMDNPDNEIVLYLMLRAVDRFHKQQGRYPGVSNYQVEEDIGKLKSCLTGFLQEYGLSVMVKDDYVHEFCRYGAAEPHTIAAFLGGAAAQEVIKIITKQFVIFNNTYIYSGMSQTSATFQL
The assay is described as follows: Inhibition of APPBP1-mediated NEDD8 activation at […] after 1.5 hrs by Western blot analysis.

In assay [4] the target is Ubiquitin-like modifier-activating enzyme 5 (Homo sapiens) (UniProt Q9GZZ9). Put plainly: Inhibition of human recombinant UBA5 assessed as inhibition of […]-UFM1 complex formation at 10 uM after 1.5 hrs by Western blot analysis. In a few lines:
as §1

For assay [5], the species on record is Homo sapiens. Put plainly: Inhibition of human recombinant UAE assessed as inhibition of UbcH6-Ub complex formation at 0.001 to 10 uM after 1.5 hrs by Western blot analysis. A digest of the protocol: as §1
Assay [6] has as its target T2, NEDD8-activating enzyme E1 catalytic subunit (Homo sapiens) (UniProt Q8TBC4).
T2 sequence (whole entry): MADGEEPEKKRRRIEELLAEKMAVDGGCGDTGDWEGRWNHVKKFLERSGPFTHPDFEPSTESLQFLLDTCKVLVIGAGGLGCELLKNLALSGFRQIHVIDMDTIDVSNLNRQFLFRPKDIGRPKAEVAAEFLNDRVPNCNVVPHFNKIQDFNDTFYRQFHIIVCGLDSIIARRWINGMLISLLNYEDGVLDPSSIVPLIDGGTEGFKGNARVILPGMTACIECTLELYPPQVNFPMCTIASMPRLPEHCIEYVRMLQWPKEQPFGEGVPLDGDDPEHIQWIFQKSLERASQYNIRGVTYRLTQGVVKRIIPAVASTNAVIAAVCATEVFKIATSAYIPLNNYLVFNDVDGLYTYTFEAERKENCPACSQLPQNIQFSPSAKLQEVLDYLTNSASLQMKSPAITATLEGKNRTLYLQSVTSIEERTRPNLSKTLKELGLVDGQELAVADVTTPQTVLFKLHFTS
The assay is described as follows: Inhibition of UBA3-mediated NEDD8 activation at […] after 1.5 hrs by Western blot analysis.

The species entered for assay [7] is Homo sapiens. The assay is described as follows: Inhibition of human recombinant NAE assessed as inhibition of NEDD8-UbcH12 complex formation at >10 nM after 1.5 hrs by Western blot analysis. A digest of the protocol:
as §1

Assay [8] is filed under the species Homo sapiens. The assay is described as follows: Inhibition of human recombinant NAE assessed as inhibition of NEDD8-UbcH12 complex formation at 1 nM after 1.5 hrs by Western blot analysis. A digest of the protocol: as §1
The species entered for assay [9] is Homo sapiens. The assay is described as follows: Inhibition of human recombinant NAE assessed as inhibition of NEDD8-UbcH12 complex formation at <10 nM after 1.5 hrs by Western blot analysis. In a few lines:
as §1

Assay [10] is filed under the species Homo sapiens. Put plainly: Inhibition of human recombinant NAE assessed as inhibition of NEDD8-UbcH12 complex formation at 10 nM after 1.5 hrs by Western blot analysis. A digest of the protocol: as §1

pEC50: −log10 of the molar value. Calls of active or inactive are those of the source. The rule behind the calls is not given here.

Chain of Ubiquitin-like modifier-activating enzyme 5 (Homo sapiens) (Q9GZZ9 whole entry): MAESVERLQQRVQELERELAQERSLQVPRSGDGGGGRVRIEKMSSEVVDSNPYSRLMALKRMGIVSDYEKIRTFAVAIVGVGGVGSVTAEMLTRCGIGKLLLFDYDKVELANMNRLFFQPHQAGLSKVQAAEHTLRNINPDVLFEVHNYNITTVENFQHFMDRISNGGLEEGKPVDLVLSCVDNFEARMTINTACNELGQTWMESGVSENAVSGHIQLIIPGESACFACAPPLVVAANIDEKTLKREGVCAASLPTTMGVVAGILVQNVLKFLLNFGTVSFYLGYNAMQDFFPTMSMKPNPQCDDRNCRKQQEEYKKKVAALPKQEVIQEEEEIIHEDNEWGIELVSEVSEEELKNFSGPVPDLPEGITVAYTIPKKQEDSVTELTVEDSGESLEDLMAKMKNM

The compound `NS(=O)(=O)OC[C@H]1O[C@@H](n2cnc3c(N[C@H]4CCc5ccccc54)ncnc32)[C@H](O)[C@@H]1O` gave a negative-log EC50 (pEC50) with K562 of 6.90. Besides, the inhibition result (in [1]; in the assay filed under Homo sapiens [2]; in assay [3]; in the assay listed under Homo sapiens [5]; in assay [6]) was “Active” each time. For the same compound, the inhibition entry in assay [4] was “inactive”.

On to `CCCCNc1ncnc2c1ncn2[C@@H]1O[C@H](COS(N)(=O)=O)[C@@H](O)[C@H]1O`, for which the inhibition entry in the assay filed under Homo sapiens [7] is “Active”. For the same compound, in the assay listed under Homo sapiens [8], the inhibition is < 58%.

For `CCN(c1ncnc2c1ncn2[C@@H]1O[C@H](COS(N)(=O)=O)[C@@H](O)[C@H]1O)C(C)C`, the inhibition result in the assay listed under Homo sapiens [7] is “Active”. In addition, the inhibition result in the assay filed under Homo sapiens [9] is “inactive”.

For `CN(Cc1ccco1)c1ncnc2c1ncn2[C@@H]1O[C@H](COS(N)(=O)=O)[C@@H](O)[C@H]1O`, in the assay with K562, the pEC50 was < 6.00. Moreover, the inhibition entry (in assay [1]; in the assay filed under Homo sapiens [2]; in the assay filed under Homo sapiens [7]; in the assay filed under Homo sapiens [5]) was “Active” throughout. In addition, the inhibition result (in [4]; in the assay filed under Homo sapiens [9]) was “inactive” in each case.

In the case of `CC(C)Nc1ncnc2c1ncn2[C@@H]1O[C@H](COS(N)(=O)=O)[C@@H](O)[C@H]1O`, the inhibition entry (in [1]; in the assay listed under Homo sapiens [2]; in the assay filed under Homo sapiens [7]; in the assay listed under Homo sapiens [5]) was “Active” each time. Further, the inhibition result in [4] was “inactive”.

With `NS(=O)(=O)OC[C@H]1O[C@@H](n2cnc3c(NCc4ccoc4)ncnc32)[C@H](O)[C@@H]1O`, the inhibition result in the assay filed under Homo sapiens [7] is “Active”. For the same compound, the inhibition in the assay filed under Homo sapiens [10] was determined as 100%.

Turning to `CCCCN(C)c1ncnc2c1ncn2[C@@H]1O[C@H](COS(N)(=O)=O)[C@@H](O)[C@H]1O`, the inhibition result in the assay filed under Homo sapiens [7] is “Active”. In addition, in the assay filed under Homo sapiens [9], the inhibition result is “inactive”.
